A short description of assay [1]: Her2 expression decrease, cell viability multiplex – SKBR3 breast tumor cells, AlphaScreen, ATP viability, primary screen (AID 461;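 active = Her2 level under about 52% in both replicate screens, with viability over 70% of control, limit read from the data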;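 for Her2 level: lower value means less Her2 protein in the cells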;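 for viability: percent of carrier control wells set as 100% viability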). Conditions: SKBR3 Her2 protein level, 18-24 h, measured here: SKBR3 viability, ATP luminescence, at 10 µM.
For assay [2], the target named is Receptor tyrosine-protein kinase erbB-2 (Homo sapiens) (UniProt P04626). The assay is described as above. Conditions: 18-24 h, at 10 µM, stronger effect = lower value.
Sequence of Receptor tyrosine-protein kinase erbB-2 (Homo sapiens) (P04626 whole entry, looked up): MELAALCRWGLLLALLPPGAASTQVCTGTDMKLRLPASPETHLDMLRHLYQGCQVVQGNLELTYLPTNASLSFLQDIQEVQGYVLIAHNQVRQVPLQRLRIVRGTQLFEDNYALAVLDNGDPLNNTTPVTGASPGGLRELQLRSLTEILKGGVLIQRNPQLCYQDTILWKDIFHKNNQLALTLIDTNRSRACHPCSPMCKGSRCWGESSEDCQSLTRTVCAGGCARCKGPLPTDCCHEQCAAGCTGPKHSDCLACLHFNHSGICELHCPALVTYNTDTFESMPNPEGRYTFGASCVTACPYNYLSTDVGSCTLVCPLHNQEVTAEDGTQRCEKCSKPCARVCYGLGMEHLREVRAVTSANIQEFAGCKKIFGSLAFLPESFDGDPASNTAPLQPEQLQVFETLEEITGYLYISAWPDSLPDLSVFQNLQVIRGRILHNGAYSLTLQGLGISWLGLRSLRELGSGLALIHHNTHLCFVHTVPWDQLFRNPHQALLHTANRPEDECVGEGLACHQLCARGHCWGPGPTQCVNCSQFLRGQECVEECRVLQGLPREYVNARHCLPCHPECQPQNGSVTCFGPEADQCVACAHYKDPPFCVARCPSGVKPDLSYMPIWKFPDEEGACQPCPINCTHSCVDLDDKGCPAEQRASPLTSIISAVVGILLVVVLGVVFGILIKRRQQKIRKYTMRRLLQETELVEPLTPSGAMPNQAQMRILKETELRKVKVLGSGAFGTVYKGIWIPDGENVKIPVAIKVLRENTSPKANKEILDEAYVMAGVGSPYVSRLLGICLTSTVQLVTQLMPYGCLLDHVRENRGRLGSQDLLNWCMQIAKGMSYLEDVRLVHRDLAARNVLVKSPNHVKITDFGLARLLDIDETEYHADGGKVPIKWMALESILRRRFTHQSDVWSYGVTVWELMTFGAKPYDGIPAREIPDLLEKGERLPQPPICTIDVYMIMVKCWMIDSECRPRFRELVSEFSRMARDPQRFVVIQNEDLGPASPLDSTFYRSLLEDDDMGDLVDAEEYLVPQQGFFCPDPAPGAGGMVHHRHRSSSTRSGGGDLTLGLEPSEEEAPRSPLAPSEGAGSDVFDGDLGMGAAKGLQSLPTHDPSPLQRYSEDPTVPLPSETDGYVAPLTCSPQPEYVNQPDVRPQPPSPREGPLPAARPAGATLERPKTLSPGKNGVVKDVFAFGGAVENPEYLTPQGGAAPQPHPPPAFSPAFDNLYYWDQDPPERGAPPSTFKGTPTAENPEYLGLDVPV
Assay [3] is described as follows: reduced viability of SK-BR-3 breast cancer cells – cell-based, 24 h, human, pilot screen (AID 572;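 active = viability at or below 10% of carrier control in both of two separate runs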;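 note: compound exposure lasted between 18 and 24 h rather than exactly 24 h; 100% = carrier-treated control wells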). The note with it: SK-BR-3 viability, CellTiter-Glo luminescence, at 10 µM, stronger effect = lower value. For orientation: In ATP-based viability assays light output follows the ATP content of the culture.
A short description of assay [4]: HUVEC growth inhibition – cell-based, human, primary screen (AID 575;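 active = viability at or below 30% in both replicate assays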;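 note: 100% = median of untreated cell wells with 0.1% DMSO on each plate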). Conditions: HUVEC proliferation, CellTiter-Glo luminescence, 72 h; at 10 µM; stronger effect = lower value. Summed up: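 material = primary HUVEC, no more than 12 passages | input = 1250 cells per well | controls = vehicle and MePR control wells | measured by = CTG luminescence | times = 72 h compound incubation | format = collagen-coated 384-well format | read-out = % viability vs DMSO wells | doses = single 10 µM dose, 0.1% DMSO, from 5x medium stock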

Assay [5] in a line: H69AR cell proliferation blockers – human, duplicate replicates, primary screen (AID 580).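 Note: 100% = mean luminescence of untreated wells and 0% = no signal.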 Conditions: H69AR lung tumor cells viability, ATP luminescence, 72 h; at 10 µM; stronger effect = lower value.
Assay [6] in a line: MRP1 drug-resistance reversers in H69AR cells – cell-based, doxorubicin co-treatment, pilot screen (AID 601;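 active = viability loss from added drug above about 55%, and viability with drug at most 40%, in both replicates, limit read from the data, passing the limit was not always enough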). The note with it: CellTiter-Glo, 72 h, at 10 µM; for differential viability (reversal): stronger effect = higher value.
Assay [7] is described as follows: yeast transport mutant growth inhibition pilot in 384-well plates, post-Golgi transport modulator project (AID 636; in the data active = inhibition above about 31%). Conditions: absorbance 615 nm, about 18 h, stronger effect = higher value.
The nature of assay [8]: growth suppression of yeast trafficking mutant, preliminary HTS, modulators of trafficking downstream of Golgi apparatus project, 1536-format plate, OD 615 nm (AID 637; in the data active = inhibition above about 30%). Conditions: yeast transport mutant growth, absorbance 615 nm, 18 h; stronger effect = higher value.
Setting [9] is: H69AR cells + 2 uM doxorubicin, measured here: viability with 2 uM doxorubicin, stronger effect = lower value.
Setting [10] is: H69AR cells, compound alone cytotoxicity.

SMILES strings stand for the structures. The source made the active and inactive calls.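 Rule for the calls, unless noted: active = viability at or under a set limit in both replicates, limit being median viability minus 3 SD (cut at about 48% in these data, passing the limit was not always enough); inconclusive = at or under the limit in just one replicate; inactive = at or above the limit in both replicates.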

As to `CCc1nc2scc(-c3ccccc3)c2c(=O)n1N`, the viability (commonly a read-out of living cells in per cent, often relative to untreated cells) in assay [1] is 136%; in assay [3] it was 136% (inactive); in assay [4], 84% (inactive); in assay [5], 88.4% (inactive); in assay [6] (setting [9]), 96.5%; in assay [6] (setting [10]) it was 88.4%. For the same compound, the Her2 level in assay [2] is 119% (inactive). Also, the differential viability (reversal) in assay [6] (H69AR cells + 2 uM doxorubicin) was -8.11% (inactive). Besides, the inhibition (commonly the relative decrease from the control value, in per cent) in assay [7] is -1.33% (inactive); in assay [8] it was -3.97% (inactive).
Take `COc1ccc(Cn2nnnc2C(c2cc3cc(C)cc(C)c3[nH]c2=O)N2CCOCC2)cc1` (stereo not given): the viability is 108% in assay [1]; 108% (inactive) in assay [3]; 117% (inactive) in assay [4]; 99.4% (inactive) in assay [5]; 87.4% in assay [6] (setting [9]); 99.4% in assay [6] (setting [10]). Moreover, the Her2 level in assay [2] is 94.5% (inactive). The differential viability (reversal) in assay [6] (H69AR cells + 2 uM doxorubicin) is 11.9% (inactive). For the same compound, the inhibition in assay [7] was -7.47% (inactive); in assay [8] it was 0.32% (inactive).
On to `COc1ccccc1N1CCN(C(=O)C2CCCO2)CC1` (stereo not given), for which the viability in assay [1] was 98.5%; in assay [3], 98.5% (inactive); in assay [4] it was 90% (inactive); in assay [5] it was 97.5% (inactive); in assay [6] (setting [9]) it was 97.8%; in assay [6] (setting [10]), 97.5%. Moreover, the Her2 level in assay [2] was 92.5% (inactive). Besides, the differential viability (reversal) in assay [6] (H69AR cells + 2 uM doxorubicin) was -0.265% (inactive). Further, the inhibition in assay [7] was -1.69% (inactive); in assay [8], 1.8% (inactive).
Take `COc1ccc(Br)cc1CNC(=O)CCc1nc(-c2ccc(C)cc2)no1`: the viability in assay [1] was 101%; in assay [3] it was 101% (inactive); in assay [4], 87.4% (inactive); in assay [5], 94.2% (inactive); in assay [6] (setting [9]), 82.7%; in assay [6] (setting [10]), 94.2%. In assay [2], the Her2 level was 77.5% (inactive). In addition, the differential viability (reversal) in assay [6] (H69AR cells + 2 uM doxorubicin) was 11.5% (inactive). For the same compound, the inhibition in assay [7] is -4.34% (inactive); in assay [8], -4.67% (inactive).
On to `COc1cccc(NC(=O)N[C@@H](Cc2ccccc2)C(=O)O)c1`, for which the viability in assay [1] is 94%; in assay [3], 94% (inactive); in assay [4], 93.8% (inactive); in assay [5], 114% (inactive); in assay [6] (setting [9]), 94.5%; in assay [6] (setting [10]), 114%. Further, the Her2 level in assay [2] was 91.5% (inactive). In addition, the differential viability (reversal) in assay [6] (H69AR cells + 2 uM doxorubicin) is 19.6% (inactive). Moreover, the inhibition is -4.46% (inactive) in assay [7] and 2.06% (inactive) in assay [8].
For the compound `CC(C)(C)N(Cc1cc2ccccc2[nH]c1=O)C(=O)C1CCCCC1`, the viability in assay [1] was 104%; in assay [3], 104% (inactive); in assay [4], 69.4% (inactive); in assay [5] it was 86.1% (inactive); in assay [6] (setting [9]) it was 82.8%; in assay [6] (setting [10]), 86.1%. In assay [2], the Her2 level was 118% (inactive). The differential viability (reversal) in assay [6] (H69AR cells + 2 uM doxorubicin) is 3.29% (inactive). Besides, the inhibition is -3.2% (inactive) in assay [7] and -7.21% (inactive) in assay [8].
Consider `COc1ccccc1-c1cc(C(=O)NCCCn2ccnc2)no1`, for which the viability in assay [1] was 82%; in assay [3] it was 82% (inactive); in assay [4], 88.5% (inactive); in assay [5] it was 97.4% (inactive); in assay [6] (setting [9]) it was 83.1%; in assay [6] (setting [10]) it was 97.4%. Moreover, the Her2 level in assay [2] was 80% (inactive). Further, the differential viability (reversal) in assay [6] (H69AR cells + 2 uM doxorubicin) was 14.3% (inactive). Further, the inhibition was -7.03% (inactive) in assay [7] and -2.17% (inactive) in assay [8].
With `NC(=O)c1c(NC(=O)CN2CCCC2)sc2c1CCCC2`, the viability in assay [1] was 104%; in assay [3] it was 104% (inactive); in assay [4], 95.9% (inactive); in assay [5] it was 91.3% (inactive); in assay [6] (setting [9]) it was 86.6%; in assay [6] (setting [10]) it was 91.3%. In addition, the Her2 level in assay [2] was 114% (inactive). Moreover, the differential viability (reversal) in assay [6] (H69AR cells + 2 uM doxorubicin) is 4.73% (inactive). Also, the inhibition in assay [7] was -0.8% (inactive); in assay [8], -5.57% (inactive).
In the case of `C=CCn1c(SCC(=O)c2cc(C)n(C(C)COC)c2C)nc2sc(C)c(C)c2c1=O` (stereo not given), the viability in assay [1] is 97.5%; in assay [3] it was 97.5% (inactive); in assay [4], 68.2% (inactive); in assay [5], 82.8% (inactive); in assay [6] (setting [9]) it was 21.9%; in assay [6] (setting [10]), 82.8%. Also, in assay [2], the Her2 level is 77% (inactive). For the same compound, the differential viability (reversal) in assay [6] (H69AR cells + 2 uM doxorubicin) is 60.8% (active). In addition, the inhibition in assay [7] was -8.77% (inactive); in assay [8] it was -4.6% (inactive).
`Nn1c(SCC(=O)Nc2ccc3c(c2)OCCO3)nnc1C(F)(F)F`: the viability in assay [1] is 88.5%; in assay [3], 88.5% (inactive); in assay [4] it was 88.3% (inactive); in assay [5], 80.9% (inactive); in assay [6] (setting [9]), 88.8%; in assay [6] (setting [10]), 80.9%. Besides, in assay [2], the Her2 level was 78.5% (inactive). Further, the differential viability (reversal) in assay [6] (H69AR cells + 2 uM doxorubicin) is -7.85% (inactive). In addition, the inhibition in assay [7] is -2.5% (inactive); in assay [8] it was 1.27% (inactive).
Regarding `Cc1ccccc1N(CC(=O)NCC1CCCO1)C(=O)C1(C)CC(=O)N=C2C=CC=CN21` (stereo not given), the viability in assay [1] is 96%; in assay [3], 96% (inactive); in assay [4], 104% (inactive); in assay [5], 98.7% (inactive); in assay [6] (setting [9]), 100%; in assay [6] (setting [10]) it was 98.7%. Also, the Her2 level in assay [2] is 96.5% (inactive). In addition, the differential viability (reversal) in assay [6] (H69AR cells + 2 uM doxorubicin) is -1.7% (inactive). The inhibition is -1.05% (inactive) in assay [7] and -10.5% (inactive) in assay [8].
For the compound `CC(C)CC(=O)CN1C(=O)C2(OCCO2)c2ccccc21`, the viability in assay [1] is 93.5%; in assay [3], 93.5% (inactive); in assay [4] it was 101% (inactive); in assay [5], 89.6% (inactive); in assay [6] (setting [9]), 95.8%; in assay [6] (setting [10]), 89.6%. Also, the Her2 level in assay [2] is 107% (inactive). For the same compound, in assay [6] (H69AR cells + 2 uM doxorubicin), the differential viability (reversal) is -6.21% (inactive). For the same compound, the inhibition in assay [7] was -5.14% (inactive); in assay [8], 1.83% (inactive).
As for `CC(C)(C)NC(=O)COC(=O)c1ccc(O)cc1`, the viability in assay [1] was 100%; in assay [3] it was 100% (inactive); in assay [4], 103% (inactive); in assay [5], 98.9% (inactive); in assay [6] (setting [9]), 103%; in assay [6] (setting [10]), 98.9%. Also, the Her2 level in assay [2] was 104% (inactive). The differential viability (reversal) in assay [6] (H69AR cells + 2 uM doxorubicin) is -3.93% (inactive). Also, the inhibition in assay [7] was -2.99% (inactive); in assay [8], -1.27% (inactive).
`O=C(OCCCCN1C(=O)c2ccccc2C1=O)c1n[nH]c2ccccc12`: the viability is 92.5% in assay [1]; 92.5% (inactive) in assay [3]; 76.4% (inactive) in assay [4]; 101% (inactive) in assay [5]; 94.9% in assay [6] (setting [9]); 101% in assay [6] (setting [10]). For the same compound, the Her2 level in assay [2] is 86% (inactive). In addition, in assay [6] (H69AR cells + 2 uM doxorubicin), the differential viability (reversal) is 6.39% (inactive). Besides, the inhibition was -7.67% (inactive) in assay [7] and 4.29% (inactive) in assay [8].

Values taken from PubChem BioAssay.
